# Bioassay records (PubChem)
# zVAD death inh: L929 zVAD cell death inhibition; L929 zVAD necroptosis rescue, ATP luminescence, 24 h; with zVAD 60 µM; viability rescue, % at 10 µM; 0.38% of 220,000 active; AID 1377;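 active = activation, scaled between plate controls, above about 75%, limit read from the data; inactive = activation under that limit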;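 also: 0% = zVAD with DMSO and 100% = DMSO alone without zVAD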
# STAT3 act: activators of IL-6 induced STAT3 signaling | AID 871 | U3A cells, IL-6 STAT3-luciferase reporter, luminescence; 100% = signal with IL-6 EC80 alone | activation (% of control), % at 5.6 µM | 0.91% of 190,000 active;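 active = activation above the screen-wide mean of compound activation plus 3 SD, cut at about 130% in these data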;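 also: 0% = background luminescence of wells with medium and substrate only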
#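 Test system: human U3A cells carrying STAT3-luciferase construct; control set: IL-6-only wells as 100% reference; timing: compound pre-incubation 1 h before IL-6, then 6 h stimulation at 37 °C; also added: IL-6 stimulus at 33 ng/mL final; evaluation: % activation versus median of IL-6-stimulated wells; detection: reporter luminescence signal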
# TNF necrop inh: inhibitors of TNF-alpha induced necroptosis in Jurkat FADD-/- cells. Jurkat FADD-/- TNF necroptosis rescue, ATP luminescence, 24 h; 0 = TNF only, 100 = no-TNF cells. activation (protection from cell death), % at 10 µM. 0.068% of 220,000 active. AID 463075;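 active = activation, meaning protection from cell death, of at least 50% relative to plate controls; inactive = activation below 50%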;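 also: necroptosis triggered by 40 ng/mL TNF-alpha added together with compound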
# STAT1 inh-1: reduces IFN-gamma driven STAT1 reporter signal; NIH 3T3 STAT1-luciferase reporter, luminescence; inhibition, % at 5.5 µM; 0.35% of 200,000 active; AID 920;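 active = inhibition above a set limit, the mean inhibition across all tested compounds plus 3 SD, cut at about 34% in these data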;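 also: 0% = IFN-gamma with DMSO and 100% = IFN-gamma with 300 µM nifuroxazide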
# STAT3 blocker: reduces IL-6 driven STAT3 reporter signal | U3A cells, IL-6 STAT3-luciferase reporter, luminescence; host cell line lacks STAT1 | inhibition, % at 5.5 µM | 0.89% of 190,000 active | AID 862;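 active = inhibition above the mean inhibition across all screened compounds plus 3 SD, cut at about 44% in these data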;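 also: 0% = DMSO only wells and 100% = 100 µM nifuroxazide control wells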
# STAT1 inh-2: confirmation of STAT1 signaling inhibitors; 55% of 200 active; inhibition, % at 5.5 µM; NIH 3T3 STAT1-luciferase reporter, IFN-gamma, luminescence; shares compounds with STAT1 inh-1; AID 1263;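 active = triplicate mean inhibition exceeding the hit cutoff computed for the primary STAT1 screen, cut at about 35% in these data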;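 also: 0% = DMSO with IFN-gamma and 100% = 300 µM nifuroxazide with IFN-gamma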
# NFkB inh STAT1ct: inhibits NF-kappaB, counter-screen to STAT1 inhibitors; shares compounds with STAT1 inh-1; HEK293T NF-kB luciferase reporter, TNF-alpha induced, luminescence; inhibition, % at 5.7 µM; 30% of 200 active; AID 1303;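 active = inhibition above the mean of solvent-only control wells plus 3 SD of those wells, cut at about 15% in these data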;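 also: 0% = DMSO with TNF-alpha and 100% = MG-132 control with TNF-alpha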
# STAT3 inh 2: STAT3 inhibition in STAT1 inhibitor counter-screen. 20% of 200 active. inhibition, % at 5.7 µM. U3A cells, IL-6 STAT3 luciferase reporter, luminescence; cells lacking STAT1. AID 1310. shares compounds with STAT1 inh-1;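 active = inhibition above the mean of solvent-only control wells plus 3 SD, set per campaign, cut at about 25% in these data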;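 also: 0% = IL-6 plus DMSO and 100% = IL-6 plus nifuroxazide control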
# zVAD necrop conf: confirmed blocker of zVAD induced death in L929 cells; activation (protection from necroptosis), % at 10 µM; L929 zVAD-induced necroptosis rescue, ATP luminescence, 24 h; shares compounds with zVAD death inh; 16% of 760 active;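 active = mean protection from necroptosis of at least 50% over duplicate tests; inactive = mean protection below 50%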;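 also: 0% = cells with zVAD alone and 100% = vehicle cells without zVAD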
# Active calls of the source: *; nt = not tested or not shown. Shown are actives, neighbours in structure and some others; about 2.1% of the full set was active somewhere.
SMILES,zVAD death inh,STAT3 act,TNF necrop inh,STAT1 inh-1,STAT3 blocker,zVAD necrop conf,others
CCOC(=O)c1c(C)oc2c1c1c(c3ccccc32)OCN(Cc2cccnc2)C1,0.6,126.4,-3.8,-6.8,-25.5,nt,
CC(C)c1nnc(NC(=O)c2c(O)c3cccc4c3n(c2=O)CCC4)s1,4.5,94.6,-4.4,1.1,11.5,nt,
COc1ccccc1NS(=O)(=O)c1cccc(C(=O)N/N=C(\C)c2ccc(-n3ccnc3)cc2)c1,76.2*,97.8,1.6,-6.2,1.1,37.8,
COCCn1c(SCC(=O)Nc2ccc(Cl)cn2)nc2ccccc21,-0.2,86.2,15.4,9.0,19.6,nt,
CCC(CC)c1nnc(NC(=O)c2cc(-c3ccccc3)nc3ccccc23)s1,0.9,99.3,0.7,-0.7,3.1,nt,
Cc1cccc(NC(=O)Nc2cc(C)cc(C)n2)c1,75.5*,87.6,-0.3,-74.1,22.2,2.6,
Cn1ncc2c(Nc3ccc4ccccc4c3)ncnc21,91.8*,103.0,-2.6,-49.7,1.5,2.5,
O=C(/C=C/c1cccs1)Nc1cccc(NC(=O)/C=C/c2cccs2)n1,20.9,105.5,-1.0,-23.4,-0.6,nt,
COc1ccc(OC)c(Nc2nc(=O)c3cccnc3s2)c1,-1.2,100.5,-2.0,-8.8,7.8,nt,
O=C(CSc1nnnn1-c1ccc2c(c1)OCCO2)Nc1nc2c(s1)CCCC2,83.6*,91.2,1.6,-8.7,16.5,73.6*,
c1ccc(-c2noc(C3CCC3)n2)nc1,-0.1,nt,-1.0,nt,nt,nt,
COCCn1c(C)cc(/C=C2/NC(=O)N(Cc3ccc(C)cc3)C2=O)c1C,0.1,nt,3.7,nt,nt,nt,
Cc1ccc(C(=O)/C=C/Nc2ccc([N+](=O)[O-])cc2Br)cc1,-0.2,80.8,-2.7,-29.9,29.0,nt,
O=C1C=CC(O)(c2cc(=O)c3c(O)cc(O)cc3o2)C=C1,124.9*,91.3,-15.4,-68.4,7.6,166.2*,
Oc1ccc(Cl)cc1-c1cc(-c2cccc(Br)c2)n[nH]1,1.4,96.8,-3.7,0.0,11.0,nt,
Cc1ccc(/C=C/C(=O)Nc2nccs2)o1,78.9*,100.2,16.3,-54.1,2.4,5.6,
CCOC(=O)N1CCN(C(=O)c2ccc(CSc3ccc(Cl)cc3)cc2)CC1,1.4,88.0,0.3,37.6*,18.1,nt,STAT1 inh-2=39.0*;NFkB inh STAT1ct=9.8;STAT3 inh 2=24.5
Cc1ccc([N+](=O)[O-])cc1NC(=O)C(Sc1ccccc1)c1ccccc1 (centres undefined),-0.7,104.9,-0.9,-7.0,-7.7,nt,
COCC(C)NC(=O)c1ccccc1OC(C)=O (centres undefined),-1.4,100.5,-0.5,-3.0,2.5,nt,
O=c1nc2cccc3c2=c(/c1=C(\O)c1ccccc1)c1ccccc1c3=O,79.7*,91.1,2.6,0.6,14.5,0.5,
COc1ccc(-c2nn(CCC#N)cc2/C=N/O)cc1OC,6.5,100.6,0.1,1.1,4.3,nt,
Cc1nc2ncccn2c1-c1csc(Nc2ccc(O)cc2)n1,88.1*,77.3,-9.3,45.1*,30.3,0.6,STAT1 inh-2=42.5*;NFkB inh STAT1ct=8.7;STAT3 inh 2=32.4*
O=C(/C=C/c1cccc(F)c1)Nc1nccs1,87.8*,96.2,30.8,-55.0,11.8,76.4*,
Cc1ccc2oc(-c3ccccc3)nc2c1,0.4,91.0,1.4,-49.0,10.9,nt,
C/C(O)=C(/C#N)c1nc2ccccc2[nH]1,0.8,104.7,1.6,-1.7,0.6,nt,
SMILES,zVAD death inh,STAT3 act,TNF necrop inh,STAT1 inh-1,STAT3 blocker,zVAD necrop conf,others
COCCCNC(=O)c1cccn2c(=O)c3cc4ccccc4cc3nc12,1.8,89.8,-4.1,-19.3,15.4,nt,
NS(=O)(=O)c1ccc(CCNC(=O)c2ccco2)cc1,0.7,100.8,0.8,-4.8,7.5,nt,
CC1C(=O)NN=C1C(=O)N/N=C\C(Br)=C\c1ccccc1 (centres undefined),1.3,91.9,-4.6,81.3*,16.6,nt,STAT1 inh-2=40.5*;NFkB inh STAT1ct=2.9;STAT3 inh 2=-22.8
Cn1c(=O)c2c(nc(CN3CCCCC3)n2CCc2ccccc2)n(C)c1=O,0.1,97.0,-1.2,3.4,7.3,nt,
COc1ccc2c(c1OC)C(=O)N1c3ccccc3C(=O)N(c3ccccc3F)C21 (centres undefined),0.5,85.4,-15.5,48.4*,23.3,nt,STAT1 inh-2=41.0*;NFkB inh STAT1ct=-11.6;STAT3 inh 2=30.0*
COc1cccc(CNCCSc2nnnn2C)c1OC,-0.4,104.2,0.9,-0.9,-0.4,nt,
O=C(O)c1cc(/C=C/c2ccc(N3CCOCC3)cc2)nc2ccccc12,-1.8,65.1,-6.2,39.0*,43.2,nt,STAT1 inh-2=-4.8;NFkB inh STAT1ct=38.0*;STAT3 inh 2=-12.7
C/C(=N\NC(=O)c1ccccc1)c1ccc(-n2ccnc2)cc1,5.2,100.0,0.8,-18.9,2.2,nt,
CCCC(C)NC(=O)C1CCN(S(=O)(=O)c2ccccc2)CC1 (centres undefined),0.5,100.9,0.4,11.6,4.9,nt,
Cc1ccc(S(=O)(=O)N2CCN(C(C(=O)Nc3ccc(F)cc3)c3ccccc3)CC2)cc1 (centres undefined),1.3,106.1,-1.1,43.0*,-7.6,nt,STAT1 inh-2=46.8*;NFkB inh STAT1ct=-5.4;STAT3 inh 2=-26.7
Cc1cc(Nc2ccccc2)nn1C(=O)c1ccccc1,24.8,95.8,6.0,-1.9,8.8,nt,
Cc1ccccc1-c1noc(N)c1C#N,1.0,100.4,4.3,34.6*,3.2,nt,STAT1 inh-2=41.6*;NFkB inh STAT1ct=-3.7;STAT3 inh 2=1.9
O=C(/C=C\c1ccccc1)Nc1nccs1,103.2*,81.3,23.9,-19.4,25.2,6.5,
CC(=O)Nc1ccc(-c2csc(Nc3ncccn3)n2)cc1,79.8*,98.9,4.1,-60.8,6.6,0.9,
O=c1cnnc(Nc2ccc(F)cc2)[nH]1,1.3,99.0,0.5,-4.7,11.5,nt,
O=C(/C=C/c1cccs1)Nc1nccs1,79.3*,85.2,11.4,-36.5,21.8,1.0,
C#CCSc1n[nH]c(=O)n1-c1cccc(C(F)(F)F)c1,0.1,nt,-0.8,nt,nt,nt,
O=C(NCC1CCCO1)c1ccc(CNS(=O)(=O)c2ccc(F)c(Cl)c2)cc1 (centres undefined),0.7,105.7,2.0,5.5,-4.3,nt,
Cc1ccc(NC(=S)NNC(=S)Nc2cccc(C(F)(F)F)c2)cc1,75.6*,nt,6.0,nt,nt,5.1,
CCCCC(=O)N/N=C(C)/C=C/c1ccccc1F,1.2,99.5,-0.7,45.3*,6.2,nt,STAT1 inh-2=13.7;NFkB inh STAT1ct=-10.8;STAT3 inh 2=-36.9
Oc1ccc(-c2csc(Nc3ncccn3)n2)cc1,77.8*,83.3,15.6,-49.5,23.9,75.3*,
